Experimental data from ChEMBL document CHEMBL1141640, “Cyclic guanidines as dual 5-HT5A/5-HT7 receptor ligands: optimising brain penetration” (Bioorg Med Chem Lett, 2008).
Blank lines part the entries; values can stand above or below the compound they belong to.

Key:
[1] = target: T1, 5-hydroxytryptamine receptor 5A (Homo sapiens, UniProt P47898); experiment: Binding affinity to human 5HT5A receptor
[2] = target: 5-hydroxytryptamine receptor 7 (Homo sapiens, UniProt P34969); experiment: Binding affinity to human 5HT7 receptor
5-hydroxytryptamine receptor 7, sequence (P34969 whole entry): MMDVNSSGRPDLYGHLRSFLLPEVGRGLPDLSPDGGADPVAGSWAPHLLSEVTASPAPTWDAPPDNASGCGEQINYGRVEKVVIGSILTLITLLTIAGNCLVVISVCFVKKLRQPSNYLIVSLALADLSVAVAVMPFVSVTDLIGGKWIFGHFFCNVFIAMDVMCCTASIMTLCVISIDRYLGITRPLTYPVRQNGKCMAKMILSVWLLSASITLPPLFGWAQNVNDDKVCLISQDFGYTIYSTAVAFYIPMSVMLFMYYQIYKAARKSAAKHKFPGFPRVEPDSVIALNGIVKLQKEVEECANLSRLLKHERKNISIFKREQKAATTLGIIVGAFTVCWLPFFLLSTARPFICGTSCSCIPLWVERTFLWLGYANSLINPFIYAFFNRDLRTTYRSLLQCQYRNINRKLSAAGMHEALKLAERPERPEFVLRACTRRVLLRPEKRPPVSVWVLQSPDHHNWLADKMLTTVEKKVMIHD

[3] = target: 5-hydroxytryptamine receptor 5A (Rattus norvegicus, UniProt P35364); experiment: Binding affinity to rat 5HT5A receptor
5-hydroxytryptamine receptor 5A (Rattus norvegicus, UniProt P35364), sequence (P35364 whole entry): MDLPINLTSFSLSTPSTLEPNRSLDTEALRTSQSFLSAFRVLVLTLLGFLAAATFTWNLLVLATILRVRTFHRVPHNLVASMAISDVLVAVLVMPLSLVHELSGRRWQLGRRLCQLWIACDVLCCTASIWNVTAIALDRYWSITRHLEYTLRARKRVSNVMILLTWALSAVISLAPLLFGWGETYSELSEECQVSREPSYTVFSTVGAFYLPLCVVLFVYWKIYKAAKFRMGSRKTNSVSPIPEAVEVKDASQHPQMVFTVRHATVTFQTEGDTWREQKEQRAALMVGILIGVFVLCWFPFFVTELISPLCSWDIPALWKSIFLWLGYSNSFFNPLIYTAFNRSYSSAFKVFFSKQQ

[4] = target: T2, 5-hydroxytryptamine receptor 1A (Homo sapiens, UniProt P08908); experiment: Binding affinity to human 5HT1A receptor
T2 sequence (P08908 whole entry): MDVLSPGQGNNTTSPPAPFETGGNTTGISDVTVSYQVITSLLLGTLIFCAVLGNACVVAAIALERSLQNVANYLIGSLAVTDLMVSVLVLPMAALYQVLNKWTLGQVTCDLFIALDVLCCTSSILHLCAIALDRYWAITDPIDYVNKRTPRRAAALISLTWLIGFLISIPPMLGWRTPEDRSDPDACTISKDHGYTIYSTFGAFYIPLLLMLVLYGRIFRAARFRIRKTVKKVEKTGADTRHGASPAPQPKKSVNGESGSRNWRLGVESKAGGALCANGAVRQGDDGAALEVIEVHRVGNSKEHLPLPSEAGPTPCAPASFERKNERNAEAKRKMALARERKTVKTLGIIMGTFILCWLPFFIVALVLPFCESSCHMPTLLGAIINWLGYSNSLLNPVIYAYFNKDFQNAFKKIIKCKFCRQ

[5] = target: T3, 5-hydroxytryptamine receptor 1D (Homo sapiens, UniProt P28221); experiment: Binding affinity to human 5HT1D receptor
T3 sequence (P28221 whole entry): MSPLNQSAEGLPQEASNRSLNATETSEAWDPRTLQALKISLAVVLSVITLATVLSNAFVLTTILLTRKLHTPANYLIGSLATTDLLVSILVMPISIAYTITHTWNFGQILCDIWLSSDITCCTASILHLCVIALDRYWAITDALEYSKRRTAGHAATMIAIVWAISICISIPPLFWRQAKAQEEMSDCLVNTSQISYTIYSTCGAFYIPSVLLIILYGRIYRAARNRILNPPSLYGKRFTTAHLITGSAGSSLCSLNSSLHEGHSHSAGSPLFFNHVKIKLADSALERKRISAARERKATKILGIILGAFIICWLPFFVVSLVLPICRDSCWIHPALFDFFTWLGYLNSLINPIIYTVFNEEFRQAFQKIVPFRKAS

[6] = target: 5-hydroxytryptamine receptor 2A (Homo sapiens, UniProt P28223); experiment: Binding affinity to human 5HT2A receptor
5-hydroxytryptamine receptor 2A, sequence (P28223 whole entry): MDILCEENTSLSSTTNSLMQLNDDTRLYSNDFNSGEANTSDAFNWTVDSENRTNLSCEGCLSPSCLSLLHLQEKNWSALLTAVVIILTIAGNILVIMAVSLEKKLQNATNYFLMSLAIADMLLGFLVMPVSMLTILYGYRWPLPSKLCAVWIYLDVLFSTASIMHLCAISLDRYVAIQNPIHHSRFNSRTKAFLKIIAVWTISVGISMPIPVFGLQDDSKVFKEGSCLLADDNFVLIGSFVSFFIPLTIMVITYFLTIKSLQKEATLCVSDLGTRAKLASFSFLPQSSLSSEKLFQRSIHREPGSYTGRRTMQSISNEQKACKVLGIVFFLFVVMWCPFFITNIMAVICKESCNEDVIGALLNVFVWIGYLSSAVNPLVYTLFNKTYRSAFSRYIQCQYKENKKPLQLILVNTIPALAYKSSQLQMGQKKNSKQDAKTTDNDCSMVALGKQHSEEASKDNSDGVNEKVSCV

[7] = target: T4, 5-hydroxytryptamine receptor 2C (Homo sapiens, UniProt P28335); experiment: Binding affinity to human 5HT2C receptor
T4 sequence (P28335 whole entry): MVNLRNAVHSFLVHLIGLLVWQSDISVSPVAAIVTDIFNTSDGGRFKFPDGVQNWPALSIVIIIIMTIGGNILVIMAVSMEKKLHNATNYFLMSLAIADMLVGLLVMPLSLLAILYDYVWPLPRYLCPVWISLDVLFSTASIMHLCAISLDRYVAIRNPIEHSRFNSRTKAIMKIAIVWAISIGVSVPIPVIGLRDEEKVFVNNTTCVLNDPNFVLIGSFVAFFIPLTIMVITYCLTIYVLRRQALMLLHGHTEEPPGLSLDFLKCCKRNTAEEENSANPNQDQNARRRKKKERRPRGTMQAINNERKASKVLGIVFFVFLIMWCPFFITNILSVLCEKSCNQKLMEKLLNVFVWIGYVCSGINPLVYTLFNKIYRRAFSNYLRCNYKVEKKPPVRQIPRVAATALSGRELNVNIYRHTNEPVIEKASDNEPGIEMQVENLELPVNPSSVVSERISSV

[8] = target: T5, 5-hydroxytryptamine receptor 3A (Homo sapiens, UniProt P46098); experiment: Binding affinity to human 5HT3 receptor
T5 sequence (P46098 whole entry): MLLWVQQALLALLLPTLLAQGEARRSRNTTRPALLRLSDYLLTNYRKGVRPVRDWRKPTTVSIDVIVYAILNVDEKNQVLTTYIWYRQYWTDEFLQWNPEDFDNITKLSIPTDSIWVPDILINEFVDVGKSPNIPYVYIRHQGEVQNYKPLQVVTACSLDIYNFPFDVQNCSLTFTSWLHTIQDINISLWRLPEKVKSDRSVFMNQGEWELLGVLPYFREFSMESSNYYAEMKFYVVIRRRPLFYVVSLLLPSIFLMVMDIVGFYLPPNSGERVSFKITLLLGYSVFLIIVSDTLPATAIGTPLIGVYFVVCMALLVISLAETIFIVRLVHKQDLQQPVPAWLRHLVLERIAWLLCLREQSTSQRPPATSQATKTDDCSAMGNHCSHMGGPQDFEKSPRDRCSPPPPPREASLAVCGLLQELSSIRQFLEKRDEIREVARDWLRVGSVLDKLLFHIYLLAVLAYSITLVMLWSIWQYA

[9] = target: 5-hydroxytryptamine receptor 6 (Homo sapiens, UniProt P50406); experiment: Binding affinity to human 5HT6 receptor
5-hydroxytryptamine receptor 6, sequence (P50406 whole entry): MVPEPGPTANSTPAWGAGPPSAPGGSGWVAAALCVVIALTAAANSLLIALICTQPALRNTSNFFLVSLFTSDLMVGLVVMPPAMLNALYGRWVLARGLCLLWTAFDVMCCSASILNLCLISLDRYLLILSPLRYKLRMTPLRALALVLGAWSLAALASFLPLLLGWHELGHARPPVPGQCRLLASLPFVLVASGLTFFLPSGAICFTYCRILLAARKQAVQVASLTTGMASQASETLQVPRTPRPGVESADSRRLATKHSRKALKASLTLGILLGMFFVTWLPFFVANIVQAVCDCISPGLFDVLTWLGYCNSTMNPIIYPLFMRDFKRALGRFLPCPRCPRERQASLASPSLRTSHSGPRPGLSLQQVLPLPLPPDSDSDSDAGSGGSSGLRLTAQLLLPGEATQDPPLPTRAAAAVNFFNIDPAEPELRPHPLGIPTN

[10] = Distribution coefficient, log D of the compound; format: physicochemical; conditions: octanol/water
In short: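 Lipophilicity reported as log D at pH 7.4 (log D7.4), measured alongside the guanidine pKa.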

[11] = target: T2, 5-hydroxytryptamine receptor 1A; experiment: Binding affinity to 5HT1A receptor
[12] = target: T1, 5-hydroxytryptamine receptor 5A; experiment: Antagonist activity at human 5HT5A receptor by [35S]GTP-gamma-S binding assay; format: functional; conditions: read-out: pA2 (converted)
In short: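 Functional antagonism at human 5-HT5A receptor measured by [35S]GTPγS binding; potency reported as pA2.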

[13] = Selectivity for human 5HT5A receptor over 5HT6 receptor
Brain = experiment: Drug level in mouse brain at 6.6 mg/kg, po; format: ADME, organism-based; parameters: dose 6.6 mg/kg, route oral; conditions: in vivo, read-out: Drug uptake
[14] = Dissociation constant, pKa of the compound; format: physicochemical
[15] = target: T3, 5-hydroxytryptamine receptor 1D; experiment: Binding affinity to 5HT1D receptor
[16] = target: T4, 5-hydroxytryptamine receptor 2C; experiment: Binding affinity to 5HT2C receptor
[17] = Selectivity for human 5HT5A receptor over 5HT3 receptor
[18] = Selectivity for human 5HT5A receptor over 5HT2A receptor
[19] = Clearance in mouse at 5 mg/kg, iv; format: ADME, organism-based; parameters: dose 5 mg/kg, route intravenous; conditions: in vivo
[20] = Volume of distribution at steady state in mouse at 5 mg/kg, iv; format: ADME, organism-based; parameters: dose 5 mg/kg, route intravenous; conditions: in vivo, read-out: Vdss
[21] = Half life in mouse at 5 mg/kg, iv; format: ADME, organism-based; parameters: dose 5 mg/kg, route intravenous; conditions: in vivo
[22] = Cmax in mouse at 6.6 mg/kg, po; format: ADME, organism-based; parameters: dose 6.6 mg/kg, route oral; conditions: in vivo
[23] = Tmax in mouse at 6.6 mg/kg, po; format: ADME, organism-based; parameters: dose 6.6 mg/kg, route oral; conditions: in vivo
[24] = Oral bioavailability in mouse at 6.6 mg/kg; format: ADME, organism-based; conditions: in vivo
[25] = Ratio of drug level in brain to plasma in mouse at 6.6 mg/kg, po; format: ADME, organism-based; parameters: dose 6.6 mg/kg, route oral
In short: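 Mouse pharmacokinetic study with a single oral (po) dose of 6.6 mg/kg. Drug levels were measured in brain and in plasma, and the brain/plasma ratio was taken from these.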

Histamine H1 receptor = Histamine H1 receptor (Homo sapiens, UniProt P35367); experiment: Binding affinity to histamine H1 receptor
Histamine H1 receptor, sequence (P35367 whole entry): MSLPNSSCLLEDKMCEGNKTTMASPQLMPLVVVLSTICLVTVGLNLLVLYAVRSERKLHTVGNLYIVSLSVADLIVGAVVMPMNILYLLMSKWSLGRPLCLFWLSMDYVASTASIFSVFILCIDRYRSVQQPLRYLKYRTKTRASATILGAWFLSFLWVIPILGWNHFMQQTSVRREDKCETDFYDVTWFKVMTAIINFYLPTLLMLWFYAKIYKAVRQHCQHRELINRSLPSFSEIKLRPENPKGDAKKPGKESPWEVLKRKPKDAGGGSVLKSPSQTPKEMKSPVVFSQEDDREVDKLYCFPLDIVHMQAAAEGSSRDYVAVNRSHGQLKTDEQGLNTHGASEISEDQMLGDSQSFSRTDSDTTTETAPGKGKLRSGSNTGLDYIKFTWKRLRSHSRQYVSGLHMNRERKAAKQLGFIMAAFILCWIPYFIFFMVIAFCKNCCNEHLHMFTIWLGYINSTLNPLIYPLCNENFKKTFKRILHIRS

[26] = Cmax in mouse at 10 mg/kg, po; format: ADME, organism-based; parameters: dose 10 mg/kg, route oral; conditions: in vivo
[27] = Tmax in mouse at 10 mg/kg, po; format: ADME, organism-based; parameters: dose 10 mg/kg, route oral; conditions: in vivo
[28] = Oral bioavailability in mouse at 10 mg/kg; format: ADME, organism-based; conditions: in vivo

T1 sequence (P47898 whole entry): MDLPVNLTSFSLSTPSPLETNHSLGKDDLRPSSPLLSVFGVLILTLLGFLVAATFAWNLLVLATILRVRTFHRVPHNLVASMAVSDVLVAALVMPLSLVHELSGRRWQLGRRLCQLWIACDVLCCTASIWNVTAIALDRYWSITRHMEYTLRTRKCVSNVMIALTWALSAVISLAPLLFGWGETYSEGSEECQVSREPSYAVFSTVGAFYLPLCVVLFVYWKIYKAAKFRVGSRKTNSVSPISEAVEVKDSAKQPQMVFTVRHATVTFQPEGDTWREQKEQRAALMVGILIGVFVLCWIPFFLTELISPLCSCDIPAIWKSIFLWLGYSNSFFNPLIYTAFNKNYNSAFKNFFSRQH

Structure (SMILES): C[C@@H]1NC(N)=Nc2cccc(Cl)c21
Ki ([1]; read-out: Ki): 1.6 nM | Ki [2]: 6 nM | Ki [3]: 1.3 nM | Ki [4]: 95.2 nM | Ki [5]: 1100 nM | Ki [6]: 257 nM | Ki [7]: 55 nM | Ki [8]: 1060 nM | Ki [9]: 1030 nM

Structure (SMILES): CC1NC(NC[C@H]2CCCO2)=Nc2ccccc21 (some centres not stated)
Ki ([1]; read-out: Ki): 163 nM | logD [10]: -0.6

Structure (SMILES): CC1NC(NC2CCCCN(C)C2=O)=Nc2ccccc21 (configuration not stated)
Ki ([1]; read-out: Ki): 279 nM | logD [10]: -0.1

Structure (SMILES): C[C@H]1NC(N)=Nc2cccc(Cl)c21
Ki ([1]; read-out: Ki): 415 nM

Structure (SMILES): CC1NC(N)=Nc2ccccc21 (configuration not stated)
logD [10]: -1.4 | pKa [14]: 10.5

Structure (SMILES): CC1NC(N)=Nc2cccc(Cl)c21 (configuration not stated)
Ki ([1]; read-out: Log Ki (converted)): 5.01 nM | Kb [12]: 3.16 nM | logD [10]: 0 | pKa [14]: 9.9 | clearance [19]: 30 mL/min/kg | Vd [20]: 9 L/kg | half-life [21]: 4 h | Cmax [26]: 660 ng/mL | Tmax [27]: 0.75 h | bioavailability [28]: 59%

Structure (SMILES): CCCOCCNC1=Nc2ccccc2C(C)N1 (configuration not stated)
Ki ([1]; read-out: Ki): 241 nM | logD [10]: 0.1

The next lines start with the values.

Ki [11]: 85 nM | Kb [12]: 38.9 nM | Ki [2]: 33.3 nM | logD [10]: 1.5 | Selectivity ratio [13]: > 30 | concentration (Brain): > 1000 nM | pKa [14]: 8.9 | Ki [15]: 1370 nM | Ki [16]: 401 nM | Selectivity ratio [17]: > 30 | Selectivity ratio [18]: > 30 | clearance [19]: 31 mL/min/kg | Vd [20]: 3.6 L/kg | half-life [21]: 1.4 h | Cmax [22]: 740 ng/mL | Tmax [23]: 0.25 h | bioavailability [24]: 36% | Kp [25]: 4
Structure (SMILES): CC1NC(NCC(F)F)=Nc2cccc(Cl)c21 (configuration not stated)

Ki ([1]; read-out: Ki): 153 nM | logD [10]: -0.8 | pKa [14]: 10.7
Structure (SMILES): CCCNC1=Nc2ccccc2C(C)N1 (configuration not stated)

Ki [11]: 124 nM | Ki [2]: 23.3 nM | logD [10]: 2.7 | Selectivity ratio [13]: > 30 | pKa [14]: 8.5 | Ki [15]: 630 nM | Ki [16]: 162 nM | Selectivity ratio [17]: > 30 | Selectivity ratio [18]: > 30 | Ki (Histamine H1 receptor): 18.3 nM
Structure (SMILES): CC1NC(NCC(F)F)=Nc2ccc(Cl)c(Cl)c21 (configuration not stated)

Ki ([1]; read-out: Ki): 6.8 nM | Ki [2]: 24.8 nM | Ki [3]: 2.9 nM | Ki [4]: 56 nM | Ki [5]: 1440 nM | Ki [6]: 491 nM | Ki [7]: 352 nM | Ki [9]: 4480 nM
Structure (SMILES): C[C@@H]1NC(NCC(F)F)=Nc2cccc(Cl)c21

Ki ([1]; read-out: Ki): 196 nM | logD [10]: -0.9 | pKa [14]: 10.8
Structure (SMILES): CCNC1=Nc2ccccc2C(C)N1 (configuration not stated)

Ki [11]: 53 nM | Ki [2]: 38.9 nM | logD [10]: -0.5 | Selectivity ratio [13]: > 30 | pKa [14]: 10.2 | Ki [15]: 747 nM | Ki [16]: 1660 nM | Selectivity ratio [17]: > 30 | Selectivity ratio [18]: > 30
Structure (SMILES): COc1cccc2c1N=C(NCC(F)F)NC2C (configuration not stated)

Ki ([1]; read-out: Ki): 189 nM | logD [10]: -0.3 | pKa [14]: 10.7
Structure (SMILES): CCCCNC1=Nc2ccccc2C(C)N1 (configuration not stated)
